Measured values published in ChEMBL document CHEMBL1125111, “The synthesis and antibacterial activities of quinolones containing five- and six-membered heterocyclic substituents at the 7-position” (1990).
Converted amounts (≈) assume the structure as drawn.

Experiments:
Assay type in all cases: functional
Staphylococcus aureus [1] = experiment: In vitro antibacterial activity against Staphylococcus aureus CMX 686B
Summary of the method: (§1)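 Agar dilution MIC: strains grown overnight in brain-heart infusion broth at 36 °C; test compound stock 2000 µg/mL serially diluted 2-fold into BHI agar for final 200 to 0.005 µg/mL; plates inoculated with about 10⁴ organisms, incubated 36 °C for 18 h. MIC (µg/mL) taken as lowest concentration giving no visible growth; ciprofloxacin run side by side as reference.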

Streptococcus pyogenes = experiment: In vitro antibacterial activity against Streptococcus pyogenes 930; summary of the method: as §1
Staphylococcus aureus [2] = experiment: In vitro antibacterial activity against Staphylococcus aureus A5177; summary of the method: as §1
Pseudomonas aeruginosa [3] = experiment: In vitro antibacterial activity against Pseudomonas aeruginosa 5007; summary of the method: as §1
Staphylococcus aureus [4] = experiment: In vitro antibacterial activity against Staphylococcus aureus 45; summary of the method: as §1
Escherichia coli = experiment: In vitro antibacterial activity against Escherichia coli Juhl; summary of the method: as §1
Streptococcus equinus = experiment: In vitro antibacterial activity against Streptococcus bovis A5169; summary of the method: as §1
Klebsiella aerogenes = experiment: In vitro antibacterial activity against Enterobacter aerogenes ATCC 13048; summary of the method: as §1
Klebsiella pneumoniae = experiment: In vitro antibacterial activity against Klebsiella pneumoniae 8045; summary of the method: as §1
Enterococcus faecium = experiment: In vitro antibacterial activity against Streptococcus faecium ATCC 8043; summary of the method: as §1
Pseudomonas aeruginosa [5] = experiment: In vitro antibacterial activity against Pseudomonas aeruginosa K799/WT; summary of the method: as §1
[6] = test system: Staphylococcus epidermidis; experiment: In vitro antibacterial activity against Staphylococcus epidermidis 3519; summary of the method: as §1
Streptococcus agalactiae = experiment: In vitro antibacterial activity against Streptococcus agalactiae CMS 508; summary of the method: as §1
Staphylococcus aureus [7] = experiment: In vitro antibacterial activity against Staphylococcus aureus ATCC 6538P; summary of the method: as §1
Acinetobacter = experiment: In vitro antibacterial activity against Acinetobacter CMX 669; summary of the method: as §1

| MIC (Staphylococcus aureus [1]) | MIC (Streptococcus pyogenes) | MIC (Staphylococcus aureus [2]) | MIC (Pseudomonas aeruginosa [3]) | MIC (Staphylococcus aureus [4]) | MIC (Escherichia coli) | MIC (Streptococcus equinus) | MIC (Klebsiella aerogenes) | MIC (Klebsiella pneumoniae) | MIC (Enterococcus faecium) | MIC (Pseudomonas aeruginosa [5]) | MIC [6] | MIC (Streptococcus agalactiae) | MIC (Staphylococcus aureus [7]) | MIC (Acinetobacter) | Structure (SMILES) |
| --- | --- | --- | --- | --- | --- | --- | --- | --- | --- | --- | --- | --- | --- | --- | --- |
| 12.5 µg/mL (≈ 39.4 µM) | 100 µg/mL (≈ 315 µM) | 25 µg/mL (≈ 78.8 µM) | > 100 µg/mL | 50 µg/mL (≈ 158 µM) | 50 µg/mL (≈ 158 µM) | > 100 µg/mL | 50 µg/mL (≈ 158 µM) | 25 µg/mL (≈ 78.8 µM) | > 100 µg/mL | > 100 µg/mL | 50 µg/mL (≈ 158 µM) | 100 µg/mL (≈ 315 µM) | 12.5 µg/mL (≈ 39.4 µM) | > 100 µg/mL | CCn1cc(C(=O)O)c(=O)c2cc(F)c(-c3coc(N)n3)cc21 |
| 0.78 µg/mL (≈ 2.47 µM) | 100 µg/mL (≈ 316 µM) | 3.1 µg/mL (≈ 9.8 µM) | 50 µg/mL (≈ 158 µM) | 3.1 µg/mL (≈ 9.8 µM) | 6.2 µg/mL (≈ 19.6 µM) | 100 µg/mL (≈ 316 µM) | 50 µg/mL (≈ 158 µM) | 3.1 µg/mL (≈ 9.8 µM) | 100 µg/mL (≈ 316 µM) | 50 µg/mL (≈ 158 µM) | 3.1 µg/mL (≈ 9.8 µM) | 50 µg/mL (≈ 158 µM) | 1.56 µg/mL (≈ 4.93 µM) | 12.5 µg/mL (≈ 39.5 µM) | CCn1cc(C(=O)O)c(=O)c2cc(F)c(-c3coc(C)n3)cc21 |
| 0.78 µg/mL (≈ 2.47 µM) | 50 µg/mL (≈ 159 µM) | 1.56 µg/mL (≈ 4.95 µM) | > 100 µg/mL | 1.56 µg/mL (≈ 4.95 µM) | 12.5 µg/mL (≈ 39.6 µM) | > 100 µg/mL | 12.5 µg/mL (≈ 39.6 µM) | 6.2 µg/mL (≈ 19.7 µM) | > 100 µg/mL | > 100 µg/mL | 1.56 µg/mL (≈ 4.95 µM) | 50 µg/mL (≈ 159 µM) | 1.56 µg/mL (≈ 4.95 µM) | 25 µg/mL (≈ 79.3 µM) | CCn1cc(C(=O)O)c(=O)c2cc(F)c(-c3ccc(C)o3)cc21 |
| 6.2 µg/mL (≈ 20.5 µM) | > 100 µg/mL | 12.5 µg/mL (≈ 41.4 µM) | > 100 µg/mL | 25 µg/mL (≈ 82.7 µM) | 12.5 µg/mL (≈ 41.4 µM) | > 100 µg/mL | 12.5 µg/mL (≈ 41.4 µM) | 6.2 µg/mL (≈ 20.5 µM) | > 100 µg/mL | 100 µg/mL (≈ 331 µM) | 12.5 µg/mL (≈ 41.4 µM) | > 100 µg/mL | 6.2 µg/mL (≈ 20.5 µM) | 50 µg/mL (≈ 165 µM) | CCn1cc(C(=O)O)c(=O)c2cc(F)c(-c3cocn3)cc21 |
| 12.5 µg/mL | 50 µg/mL | 25 µg/mL | > 100 µg/mL | 50 µg/mL | 25 µg/mL | > 100 µg/mL | 50 µg/mL | 12.5 µg/mL | > 100 µg/mL | > 100 µg/mL | 50 µg/mL | 50 µg/mL | 12.5 µg/mL | > 100 µg/mL | CCn1cc(C(=O)O)c(=O)c2cc(F)c(-c3c[nH]cn3)cc21.Cl |

Second part, the molecule before the results:

| Structure (SMILES) | MIC (Staphylococcus aureus [1]) | MIC (Streptococcus pyogenes) | MIC (Staphylococcus aureus [2]) | MIC (Pseudomonas aeruginosa [3]) | MIC (Staphylococcus aureus [4]) | MIC (Escherichia coli) | MIC (Streptococcus equinus) | MIC (Klebsiella aerogenes) | MIC (Klebsiella pneumoniae) | MIC (Enterococcus faecium) | MIC (Pseudomonas aeruginosa [5]) | MIC [6] | MIC (Streptococcus agalactiae) | MIC (Staphylococcus aureus [7]) | MIC (Acinetobacter) |
| --- | --- | --- | --- | --- | --- | --- | --- | --- | --- | --- | --- | --- | --- | --- | --- |
| CCn1cc(C(=O)O)c(=O)c2cc(F)c(C3=NCCCO3)cc21 | 50 µg/mL (≈ 157 µM) | > 100 µg/mL | > 100 µg/mL | > 100 µg/mL | > 100 µg/mL | 50 µg/mL (≈ 157 µM) | > 100 µg/mL | > 100 µg/mL | 25 µg/mL (≈ 78.5 µM) | > 100 µg/mL | > 100 µg/mL | > 100 µg/mL | > 100 µg/mL | 50 µg/mL (≈ 157 µM) | > 100 µg/mL |
| CCn1cc(C(=O)O)c(=O)c2cc(F)c(C(=O)O)cc21 | > 100 µg/mL | > 100 µg/mL | > 100 µg/mL | > 100 µg/mL | > 100 µg/mL | > 100 µg/mL | > 100 µg/mL | > 100 µg/mL | > 100 µg/mL | > 100 µg/mL | > 100 µg/mL | > 100 µg/mL | > 100 µg/mL | > 100 µg/mL | > 100 µg/mL |
| CCn1cc(C(=O)O)c(=O)c2cc(F)c(C(=O)NCCO)cc21 | > 100 µg/mL | > 100 µg/mL | > 100 µg/mL | > 100 µg/mL | > 100 µg/mL | 50 µg/mL (≈ 155 µM) | > 100 µg/mL | > 100 µg/mL | 50 µg/mL (≈ 155 µM) | > 100 µg/mL | > 100 µg/mL | > 100 µg/mL | > 100 µg/mL | > 100 µg/mL | > 100 µg/mL |
| CCn1cc(C(=O)O)c(=O)c2cc(F)c(C3=NCCO3)cc21 | 12.5 µg/mL (≈ 41.1 µM) | > 100 µg/mL | 25 µg/mL (≈ 82.2 µM) | > 100 µg/mL | 50 µg/mL (≈ 164 µM) | 12.5 µg/mL (≈ 41.1 µM) | > 100 µg/mL | 12.5 µg/mL (≈ 41.1 µM) | 6.2 µg/mL (≈ 20.4 µM) | > 100 µg/mL | > 100 µg/mL | 50 µg/mL (≈ 164 µM) | > 100 µg/mL | 25 µg/mL (≈ 82.2 µM) | 50 µg/mL (≈ 164 µM) |
| CCn1cc(C(=O)O)c(=O)c2cc(F)c(C3=NC(C)(C)CO3)cc21 | 12.5 µg/mL (≈ 37.6 µM) | > 100 µg/mL | 25 µg/mL (≈ 75.2 µM) | > 100 µg/mL | 100 µg/mL (≈ 301 µM) | > 100 µg/mL | > 100 µg/mL | > 100 µg/mL | 100 µg/mL (≈ 301 µM) | > 100 µg/mL | > 100 µg/mL | 50 µg/mL (≈ 150 µM) | > 100 µg/mL | 25 µg/mL (≈ 75.2 µM) | > 100 µg/mL |
| O=C(O)c1cn(C2CC2)c2cc(N3CCNCC3)c(F)cc2c1=O [CIPROFLOXACIN] | 0.2 µg/mL (≈ 0.604 µM) | 0.39 µg/mL (≈ 1.18 µM) | 0.39 µg/mL (≈ 1.18 µM) | 0.2 µg/mL (≈ 0.604 µM) | 1.56 µg/mL (≈ 4.71 µM) |  | 1.56 µg/mL (≈ 4.71 µM) | 0.05 µg/mL (≈ 0.151 µM) | 0.02 µg/mL (≈ 0.0604 µM) | 0.39 µg/mL (≈ 1.18 µM) | 0.2 µg/mL (≈ 0.604 µM) | 0.39 µg/mL (≈ 1.18 µM) | 0.39 µg/mL (≈ 1.18 µM) | 0.1 µg/mL (≈ 0.302 µM) | 0.78 µg/mL (≈ 2.35 µM) |
